# PP5 primary = inhibitors of human protein phosphatase 5 (PP5). inhibition, % at 6.7 µM. purified PP5c, OMFP substrate fluorescence. 320,000 tested, 0.18% active;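 active means inhibition above the campaign's mean inhibition across all tested compounds plus 3 SD, cut at about 9.5% in these data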;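 further: 0% = DMSO only and 100% = 100 µM cantharidin control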
# PP1 counter = counter-screen for PP5 inhibitors: inhibitors of human PP1-alpha | P62136 | purified PP1alpha, OMFP fluorescence | inhibition, % at 6.7 µM | 320,000 tested, 0.9% active;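 active means inhibition above the mean inhibition of all tested compounds plus 3 SD, computed separately for each screening campaign, cut at about 15% in these data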
# Target sequence (P62136 whole entry, looked up): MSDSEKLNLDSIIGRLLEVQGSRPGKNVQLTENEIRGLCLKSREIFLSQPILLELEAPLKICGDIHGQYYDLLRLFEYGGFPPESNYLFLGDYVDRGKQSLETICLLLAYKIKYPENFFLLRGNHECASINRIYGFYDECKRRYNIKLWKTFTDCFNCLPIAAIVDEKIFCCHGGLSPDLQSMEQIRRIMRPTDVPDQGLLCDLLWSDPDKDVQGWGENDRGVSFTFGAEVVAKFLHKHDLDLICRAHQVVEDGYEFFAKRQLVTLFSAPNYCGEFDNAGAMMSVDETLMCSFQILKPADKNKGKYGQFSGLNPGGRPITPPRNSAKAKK
# procasp7 counter = activates human procaspase-7, counter-screen for procaspase-3 activators. P55210. recombinant procaspase-7, Ac-DEVD-pNA absorbance 405 nm; D23A/D198A/D206A triple mutant, cannot self-cleave; scale: DMSO 0, 5 µM enzyme 100. activation, % at 8.5 µM. 330,000 tested, 0.093% active. AID 463210;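 active means percent activation above the screen-wide mean plus 3 SD, cut at about 25% in these data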
#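 signal = Epi-absorbance of released pNA at 405 nm, two timepoints | assay system = Uncleavable procaspase-7 mutant enzyme | reagent = Ac-DEVD-pNA substrate, 400 µM as added | times = 1 h enzyme–compound preincubation and 2 h substrate reaction, both 25 °C | benchmarks = low DMSO alone, high DMSO plus 5 µM PC-7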
# procasp3 activ = activators of human procaspase-3; recombinant procaspase-3 D3A, Ac-DEVD-pNA absorbance 405 nm; activation, % at 8.5 µM; 330,000 tested, 0.11% active; AID 463141;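 active means activation above the mean of all tested compounds plus 3 SD, cut at about 21% in these data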;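 further: 0% = DMSO alone and 100% = DMSO wells spiked with extra 5 µM PC-3 D3A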
# Target sequence (P42574 whole entry D9A/D28A/D175A): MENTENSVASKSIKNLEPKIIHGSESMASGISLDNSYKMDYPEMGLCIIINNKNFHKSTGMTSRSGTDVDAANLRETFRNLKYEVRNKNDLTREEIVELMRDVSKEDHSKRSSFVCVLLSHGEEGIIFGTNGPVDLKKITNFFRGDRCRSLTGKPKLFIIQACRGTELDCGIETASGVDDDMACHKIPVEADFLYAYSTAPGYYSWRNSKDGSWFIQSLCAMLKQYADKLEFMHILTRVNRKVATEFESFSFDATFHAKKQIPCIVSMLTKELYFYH
#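 assay system = Procaspase-3 D3A mutant | signal = absorbance at 405 nm, 0 and 120 min | times = 1 h preincubation plus 2 h reaction at 25 °C | repeats = single replicate | read-out = % activation between DMSO and enzyme-spiked controls | medium = Zinc-free HEPES saline buffer with Triton X-100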
# PC3 D3A act = counter-screen: procaspase-3 (human) activation | recombinant PC-3 D3A, Ac-DEVD-pNA absorbance 405 nm; aspartates 9, 28, 175 changed to alanine; 100% = enzyme control | shares compounds with procasp7 counter | activation, % at 8.5 µM | 290 tested, under 10 active | AID 493114;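 active means mean percent activation across triplicates above a set limit taken from the earlier primary procaspase-3 screen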;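 further: 0% = DMSO wells and 100% = DMSO wells with 5 µM added PC-3 D3A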
# PC7 dual conf = confirmation of dual procaspase activators: human procaspase-7 activation; recombinant procaspase-7, Ac-DEVD-pNA absorbance 405 nm; D23A/D198A/D206A mutant that cannot self-cleave; shares compounds with procasp7 counter; activation, % at 8.5 µM; AID 493115; 290 tested, under 10 active;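 active means mean activation above a set limit carried over from the earlier primary screen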;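 further: 0% = DMSO only and 100% = DMSO with added 5 µM PC-7 enzyme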
# Numbers without * were called inactive; . = no result shown. Shown are actives, neighbours in structure and some others; about 1.2% of the full set was active somewhere.
SMILES,PP5 primary,PP1 counter,procasp7 counter,procasp3 activ,PC3 D3A act,PC7 dual conf
Cc1cccc(C2=NN(c3ccc(Br)cc3)[C@@H](C(=O)N3CCOC3=O)[C@@H]2c2ccc(F)cc2)c1,6,3,26*,35*,-29,-35
COc1ccc(C2CC(c3ccccc3)=NN2c2ccc(C(N)=O)cc2)cc1 (stereo unspecified),2,5,38*,30*,-29,-36
COc1ccc(-c2cc(C(=O)OCC(=O)NC(C)C)c3ccccc3n2)cc1,-1,0,27*,38*,-17,-12
CC(=O)c1cn(S(=O)(=O)c2ccccc2)c2ccccc12,3,3,6,5,.,.
CCN(CC)c1ccc(/C=N/NC(=S)NCc2ccccc2)cc1,4,2,43*,67*,-26,-29
Cc1cc(C)cc(OCC(=O)OCC(=O)c2ccc3c(c2)NC(=O)CO3)c1,4,0,-10,6,.,.
COc1ccccc1NC(=O)c1cnc(Nc2ccccc2OC)c2ccccc12,6,-1,31*,17,-30,-35
Cc1ccc2c(c1)-n1c(nc3cc(Cl)ccc3c1=O)C(Cc1ccccc1)NC2=O (stereo unspecified),.,.,6,10,.,.
Cc1nnc(NC(=O)c2c(-c3ccccc3)noc2C)s1,0,-3,26*,5,1,-1
CCC(C(=O)OCC(=O)N(CC)c1c(N)n(Cc2ccccc2)c(=O)[nH]c1=O)c1ccccc1 (stereo unspecified),2,0,-10,-8,.,.
O=Cc1cccn1-c1ccc(O)cc1,-2,-4,6,-4,.,.
O=C(c1cccs1)c1ccc(-c2cccs2)s1,4,-1,37*,27*,-30,-35
C=CCn1c(O)c(C2=c3ccccc3=NC2=O)c2ccccc21,-5,0,-10,-13,.,.
O=C(Nc1cccc(S(=O)(=O)N2CCCCC2)c1)c1cc(=O)[nH]c2ccccc12,.,.,2,2,.,.
COc1ccc(C2C3=C(CC(C)(C)CC3=O)Nc3c2c(=O)[nH]c(=O)n3Cc2ccccc2)cc1OC (stereo unspecified),1,-2,26*,12,-27,-34
COc1ccc(NS(=O)(=O)c2ccc(N3CC(O)=C(c4ccccc4)C3=N)cc2)cc1,1,-1,0,1,.,.
O=C(OCC(=O)N1CCc2ccccc21)c1ccc([N+](=O)[O-])o1,.,.,5,2,.,.
CC(OC(=O)c1ccc(NC(=O)CC#N)cc1)C(=O)Nc1nc(-c2ccccc2)cs1 (stereo unspecified),4,10,12,6,.,.
NS(=O)(=O)c1ccc(NC(=O)/C=C/c2cn(-c3ccccc3)nc2-c2cccc(Cl)c2)cc1,-1,14,72*,55*,-28,-6
O=C(CCN=C1NS(=O)(=O)c2ccccc21)Nc1ccc(Cl)cc1F,3,-7,-6,7,.,.
CCN(CC)c1ccc(/C=N/NC(=S)NCc2ccc(OC)cc2)cc1,5,-1,37*,44*,-30,-30
CCOC(=O)C1=C(C)NC(C)=C(C(=O)OCC)C1/C=C/c1ccccc1OC,2,0,29*,15,-28,-23
O=C1NCCCC1C(=O)Nc1cccc(C(F)(F)F)c1 (stereo unspecified),3,1,12,-3,.,.
Cc1cc(C)c(S(=O)(=O)c2ccccc2)c(OC(=O)c2c(Cl)cc(Cl)cc2Cl)n1,3,5,26*,-1,2,3
COCc1nnc(NC(=O)CCSc2ccccc2)s1,3,-1,27*,1,4,0
SMILES,PP5 primary,PP1 counter,procasp7 counter,procasp3 activ,PC3 D3A act,PC7 dual conf
CC(=O)NC(c1ccccc1)c1cc([N+](=O)[O-])c2cccnc2c1O (stereo unspecified),3,6,-20,-18,.,.
O=C(Nc1ccc2c(c1)CCC2)C1CCN(c2ncccn2)CC1,-1,-3,7,-1,.,.
CN(C)c1ccc(/C=N/n2c(C3CCCCC3)n[nH]c2=S)cc1,0,2,-7,-9,.,.
COc1ccc(S(=O)(=O)N2CCN=C2SCc2cccc(F)c2)cc1,3,-1,9,11,.,.
O=C(Nc1ccc(Br)cc1)c1cccc(-n2cnnn2)c1,4,-2,1,3,.,.
COc1ccc(OC)c2sc(N3CCCCC3)nc12,1,-1,28*,-1,5,-2
O=C(N/N=C/c1ccncc1)c1ccc(COc2cccc3cccnc23)cc1,-1,4,0,6,.,.
COc1ccc(C2CC(c3ccccc3)=NN2c2ccc(S(N)(=O)=O)cc2)cc1 (stereo unspecified),1,5,51*,28*,-28,-35
Oc1c(Cl)cc(Cl)cc1/C=N/NC(=S)NC1CC2C=CC1C2 (stereo unspecified),0,9,40*,43*,-30,-34
COc1ccc(-n2c(SCC(=O)Nc3ccccc3)nc(O)cc2=O)cc1,-2,8,12,-2,.,.
COc1cccc(C2C(C(=O)c3cc4ccccc4o3)=C(O)C(=O)N2CCN(C)C)c1OC (stereo unspecified),1,0,-9,-1,.,.
C[C@@H](C(=O)OCC(=O)c1ccc(F)c(F)c1)N1C(=O)C2CCCCC2C1=O (stereo partly specified),.,.,0,3,.,.
CCOC(=O)c1sc2c(c1C)C(c1cccs1)C1=C(CCCC1=O)N2 (stereo unspecified),4,4,40*,23*,-29,-35
O=C(Nc1nc(-c2ccco2)c(-c2ccco2)s1)c1c(F)cccc1Cl,-1,4,-32,-11,.,.
C=CCc1c(O)c(CC)cc2c(C)cc(=O)oc12,-2,-2,28*,25*,-29,-34
COc1ccc(C2C3=C(CC(C)(C)CC3=O)Nc3c2c(=O)[nH]c(=O)n3Cc2ccccc2)cc1 (stereo unspecified),0,0,29*,12,-30,-34
O=c1oc2ccc3ccccc3c2cc1-c1nc2ccccc2o1,0,-3,28*,-2,-30,-35
Cc1c(NC(=O)C(C)OC(=O)c2cccnc2Cl)c(=O)n(-c2ccccc2)n1C (stereo unspecified),0,-4,5,6,.,.

# Source: PubChem (The Scripps Research Institute Molecular Screening Center)
